Experimental data from article PMC3417325 (FEBS letters, 2010).
Ends that are not written are not given here.

Legend:
S. aureus = conditions: cited from earlier work
[1] = SPR, HNP1 peptides on soluble Lipid II immobilized on the chip surface; assay type: binding; conditions: peptide at 0.1, 1 or 10 µM, supplemental Figure 1
Method in brief: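 The ligand was short-chain, water-soluble farnesyl (three-isoprene) Lipid II, made with M. flavus vesicles, C18 HPLC-purified and confirmed by mass spectrometry. Signals were corrected by subtracting a control flow-cell.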

[2] = ANTS/DPX leakage assay from LUVs
Method in brief: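 LUVs (250 nm, 600 µM final lipid) were loaded with 12.5 mM ANTS and 45 mM DPX by freeze-thaw and 0.4-µm extrusion, then gel-filtered. Buffer was high-salt (5 mM HEPES, 100 mM NaCl, pH 7.4) or low-salt (10 mM NaCl). Twofold defensin dilutions were added, with a water blank and 0.25% Triton X-100 for 100%. Ex 353/Em 515 nm; % leakage = (Ft−F0)/(F100−F0)×100.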

[3] = system: Staphylococcus aureus ATCC 29213; assay type: cell-based; conditions: peptide 256 and 128 µg/ml, 15 min exposure, growth monitored 12 h

Molecule	Activity against Gram-positive bacteria / bactericidal activity (S. aureus)	Binding of peptide to immobilized soluble Lipid II [1]	Leakage from LUVs with increasing content of POPG ([2]; POPC:POPG = 1:0, 3:2, 2:3, 0:1, HNP1 0.19 to 100 µg/ml, 1 h, triplicate)	Membrane activity (leakage from POPG LUVs) ([2]; POPG LUVs, panel of six α-defensins, high and low salt, over 24 h (Figure 1))	Bacterial growth after exposure to HNP1 [3]
HNP4: fourth α-defensin discovered in neutrophils (VCSCRLVFCRRTELRVGNCLIGGVSFTYCCTRV; disulfide (positions not given here); ends not checked; UniProt P12838 64-96, looked up)	ineffective against Gram-positive bacteria				
Human Neutrophil Peptide 1 [HNP1]	potently bactericidal	bound Lipid II dose-dependently	increasingly pronounced	reduced	bacterial growth did not measurably recover
HD-5: human α-defensin stored in granules of Paneth cells (peptide, UniProt Q01523 20-94, looked up, Defensin-5) Defensin alpha 5: ESLQERADEATTQKQSGEDNQDLAISFAGNGLSALRTSGSQARATCYCRTGRCATRESLSGVCEISGRLYRLCCR	potently bactericidal				
